In brackets after ≈: the same amount, converted by molar mass.
Experiments:
Assay type in all cases: functional
Streptococcus [1] = assay: In vitro minimum inhibitory concentration against Streptococcus species
Staphylococcus [2] = assay: In vitro minimum inhibitory concentration against Staphylococcus species; Range is 0.5-2 ug/mL
Enterococcus [3] = assay: In vitro minimum inhibitory concentration against Enterococcus species; Range is 2-4 ug/mL
Staphylococcus aureus = assay: Effective dose of compound against […] Smith (GC 4543) in mice
Outline: (§1)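 Murine protection models against S. aureus Smith (GC 4543) and E. faecalis (GC 6189). Compounds dosed in D5W (5% dextrose in water); vancomycin dosed in saline. Five dosages, five mice per dosage level. ED50 in mg/kg reported as the pooled mean from at least three separate tests.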

Staphylococcus [4] = assay: In vitro minimum inhibitory concentration against Staphylococcus species
Enterococcus faecalis = assay: Effective dose of compound against Enterococcus faecalis (GC 6189) in mice; outline: as §1
Enterococcus [5] = assay: In vitro minimum inhibitory concentration against Enterococcus species; Range is 0.5-2 ug/mL
Streptococcus [6] = assay: In vitro minimum inhibitory concentration against Streptococcus species; Range is 0.12-0.25 ug/mL
Staphylococcus [7] = assay: In vitro minimum inhibitory concentration against Staphylococcus species; Range is 0.5-1 ug/mL
Enterococcus [8] = assay: In vitro minimum inhibitory concentration against Enterococcus species (in vitro); Range is 1-2 ug/mL
Staphylococcus [9] = assay: In vitro minimum inhibitory concentration against Staphylococcus species; Range is 1-2 ug/mL
Streptococcus [10] = assay: In vitro minimum inhibitory concentration against Streptococcus species; Range is 0.06-0.12 ug/mL
Enterococcus [11] = assay: In vitro minimum inhibitory concentration against Enterococcus species; Range is 0.5-4 ug/mL
Staphylococcus [12] = assay: In vitro minimum inhibitory concentration against Staphylococcus species; Range is 0.25-1 ug/mL
Enterococcus [13] = assay: In vitro minimum inhibitory concentration against Enterococcus species; Range is 0.5-1 ug/mL
Streptococcus [14] = assay: In vitro minimum inhibitory concentration against Streptococcus species; Range is 0.06-0.25 ug/mL
Enterococcus [15] = assay: In vitro minimum inhibitory concentration against Enterococcus species; Range is 1-2 ug/mL
Enterococcus [16] = assay: In vitro minimum inhibitory concentration against Enterococcus species
Staphylococcus [17] = assay: In vitro minimum inhibitory concentration against Staphylococcus species; Range is 1-4 ug/mL
Enterococcus [18] = assay: In vitro minimum inhibitory concentration against Enterococcus species; Range is 4-8 ug/mL
Staphylococcus [19] = assay: In vitro minimum inhibitory concentration against Staphylococcus species; Range is 0.06-0.12 ug/mL
Enterococcus [20] = assay: In vitro minimum inhibitory concentration against Enterococcus species; Range is 0.12-0.25 ug/mL
Streptococcus [21] = assay: In vitro minimum inhibitory concentration against Streptococcus species; Range is 0.12-1 ug/mL
Streptococcus [22] = assay: In vitro minimum inhibitory concentration against Streptococcus species; Range is 0.12-0.5 ug/mL
Enterococcus [23] = assay: In vitro minimum inhibitory concentration against Enterococcus species; Range is 0.5-128 ug/mL

Structure (SMILES): NC1=NC[C@@H]([C@H](O)[C@@H]2NC(=O)[C@@H](Cc3ccc(O[C@H]4O[C@H](CO)[C@@H](O[C@H]5O[C@@H]6COC(c7ccccc7)O[C@H]6[C@H](O)[C@@H]5O)[C@H](O)[C@@H]4O)cc3)NC(=O)C(CC3CCCCC3)NC(=O)CNC(=O)[C@H](CO)NC(=O)[C@@H]([C@@H](O)[C@@H]3CN=C(N)N3[C@H]3O[C@H](CO)[C@@H](O)[C@H](O)[C@@H]3O)NC2=O)N1 (stereo not given in full)
- MIC (Streptococcus [1]): ≤ 0.12 µg/mL
- MIC (Staphylococcus [2]): 2 µg/mL (≈ 1.45 µM)
- MIC (Enterococcus [3]): 4 µg/mL (≈ 2.91 µM)

Structure (SMILES): C[C@@H](c1ccccc1)C1NC(=O)CNC(=O)[C@H](CO)NC(=O)[C@@H]([C@@H](O)[C@@H]2CN=C(N)N2[C@H]2O[C@H](CO)[C@@H](O)[C@H](O)[C@@H]2O)NC(=O)[C@H]([C@@H](O)[C@@H]2CN=C(N)N2)NC(=O)[C@@H](Cc2ccc(O[C@H]3O[C@H](CO)[C@@H](O[C@H]4O[C@@H]5COC(C6CCCCC6)O[C@H]5[C@H](O)[C@@H]4O)[C@H](O)[C@@H]3O)cc2)NC1=O (stereo not given in full)
- ED50 (Staphylococcus aureus): 0.07 mg/kg
- MIC (Staphylococcus [4]): 1 µg/mL (≈ 0.72 µM)
- ED50 (Enterococcus faecalis): 0.19 mg/kg
- MIC (Streptococcus [1]): ≤ 0.12 µg/mL
- MIC (Enterococcus [5]): 2 µg/mL (≈ 1.44 µM)

Structure (SMILES): C[C@@H](c1ccccc1)C1NC(=O)CNC(=O)[C@H](CO)NC(=O)[C@@H]([C@@H](O)[C@@H]2CN=C(N)N2[C@H]2O[C@H](CO)[C@@H](O)[C@H](O)[C@@H]2O)NC(=O)[C@H]([C@@H](O)[C@@H]2CN=C(N)N2)NC(=O)[C@@H](Cc2ccc(O[C@H]3O[C@H](CO)[C@@H](O[C@H]4O[C@@H]5COC(c6ccccc6)O[C@H]5[C@H](O)[C@@H]4O)[C@H](O)[C@@H]3O)cc2)NC1=O (stereo not given in full)
- MIC (Streptococcus [6]): ≤ 0.25 µg/mL
- ED50 (Staphylococcus aureus): 0.19 mg/kg
- ED50 (Enterococcus faecalis): 0.39 mg/kg
- MIC (Staphylococcus [2]): 2 µg/mL (≈ 1.45 µM)
- MIC (Enterococcus [3]): 4 µg/mL (≈ 2.89 µM)

Structure (SMILES): CCCCCC1OC[C@H]2O[C@H](O[C@H]3[C@H](O)[C@H](O)[C@@H](Oc4ccc(C[C@H]5NC(=O)C([C@@H](C)c6ccccc6)NC(=O)CNC(=O)[C@H](CO)NC(=O)[C@@H]([C@@H](O)[C@@H]6CN=C(N)N6[C@H]6O[C@H](CO)[C@@H](O)[C@H](O)[C@@H]6O)NC(=O)[C@H]([C@@H](O)[C@@H]6CN=C(N)N6)NC5=O)cc4)O[C@@H]3CO)[C@@H](O)[C@@H](O)[C@@H]2O1 (stereo not given in full)
- MIC (Staphylococcus [7]): ≤ 1 µg/mL
- MIC (Streptococcus [1]): ≤ 0.5 µg/mL
- MIC (Enterococcus [8]): 2 µg/mL (≈ 1.45 µM)

Structure (SMILES): C[C@@H](c1ccccc1)C1NC(=O)CNC(=O)[C@H](CO)NC(=O)[C@@H]([C@@H](O)[C@@H]2CN=C(N)N2[C@H]2O[C@H](CO)[C@@H](O)[C@H](O)[C@@H]2O)NC(=O)[C@H]([C@@H](O)[C@@H]2CN=C(N)N2)NC(=O)[C@@H](Cc2ccc(O[C@H]3O[C@H](CO)[C@@H](O[C@H]4O[C@@H]5COC(CC6CCCCC6)O[C@H]5[C@H](O)[C@@H]4O)[C@H](O)[C@@H]3O)cc2)NC1=O (stereo not given in full)
- MIC (Staphylococcus [9]): 2 µg/mL (≈ 1.43 µM)
- MIC (Streptococcus [10]): ≤ 0.12 µg/mL
- MIC (Enterococcus [3]): 4 µg/mL (≈ 2.85 µM)

Structure (SMILES): NC1=NC[C@@H]([C@H](O)[C@@H]2NC(=O)[C@@H](Cc3ccc(O[C@H]4O[C@H](CO)[C@@H](O[C@H]5O[C@@H]6COC(Cc7ccccc7)O[C@H]6[C@H](O)[C@@H]5O)[C@H](O)[C@@H]4O)cc3)NC(=O)C(CC3CCCCC3)NC(=O)CNC(=O)[C@H](CO)NC(=O)[C@@H]([C@@H](O)[C@@H]3CN=C(N)N3[C@H]3O[C@H](CO)[C@@H](O)[C@H](O)[C@@H]3O)NC2=O)N1 (stereo not given in full)
- MIC (Staphylococcus [9]): 2 µg/mL (≈ 1.44 µM)
- MIC (Enterococcus [11]): 4 µg/mL (≈ 2.88 µM)
- MIC (Streptococcus [10]): ≤ 0.12 µg/mL

Structure (SMILES): C[C@@H](c1ccccc1)C1NC(=O)CNC(=O)[C@H](CO)NC(=O)[C@@H]([C@@H](O)[C@@H]2CN=C(N)N2[C@H]2O[C@H](CO)[C@@H](O)[C@H](O)[C@@H]2O)NC(=O)[C@H]([C@@H](O)[C@@H]2CN=C(N)N2)NC(=O)[C@@H](Cc2ccc(O[C@H]3O[C@H](CO)[C@@H](O[C@H]4O[C@@H]5COC6(O[C@H]5[C@H](O)[C@@H]4O)C4CC5CC(C4)CC6C5)[C@H](O)[C@@H]3O)cc2)NC1=O (stereo not given in full)
- ED50 (Staphylococcus aureus): 0.04 mg/kg
- ED50 (Enterococcus faecalis): 1.8 mg/kg
- MIC (Staphylococcus [12]): 1 µg/mL (≈ 0.701 µM)
- MIC (Enterococcus [13]): 1 µg/mL (≈ 0.701 µM)
- MIC (Streptococcus [1]): ≤ 0.06 µg/mL

Structure (SMILES): C[C@@H](c1ccccc1)C1NC(=O)CNC(=O)[C@H](CO)NC(=O)[C@@H]([C@@H](O)[C@@H]2CN=C(N)N2[C@H]2O[C@H](CO)[C@@H](O)[C@H](O)[C@@H]2O)NC(=O)[C@H]([C@@H](O)[C@@H]2CN=C(N)N2)NC(=O)[C@@H](Cc2ccc(O[C@H]3O[C@H](CO)[C@@H](O[C@H]4O[C@@H]5COC(Cc6ccccc6)O[C@H]5[C@H](O)[C@@H]4O)[C@H](O)[C@@H]3O)cc2)NC1=O (stereo not given in full)
- ED50 (Staphylococcus aureus): 0.23 mg/kg
- MIC (Staphylococcus [4]): 2 µg/mL (≈ 1.43 µM)
- MIC (Streptococcus [14]): ≤ 0.25 µg/mL
- ED50 (Enterococcus faecalis): 1.04 mg/kg
- MIC (Enterococcus [15]): 2 µg/mL (≈ 1.43 µM)

Structure (SMILES): C[C@@H](c1ccccc1)C1NC(=O)CNC(=O)[C@H](CO)NC(=O)[C@@H]([C@@H](O)[C@@H]2CN=C(N)N2[C@H]2O[C@H](CO)[C@@H](O)[C@H](O)[C@@H]2O)NC(=O)[C@H]([C@@H](O)[C@@H]2CN=C(N)N2)NC(=O)[C@@H](Cc2ccc(O[C@H]3O[C@H](CO)[C@@H](O[C@H]4O[C@H](CO)[C@@H](O)[C@H](O)[C@@H]4O)[C@H](O)[C@@H]3O)cc2)NC1=O (stereo not given in full)
- MIC (Enterococcus [16]): > 128 µg/mL
- ED50 (Staphylococcus aureus): 20 mg/kg
- MIC (Staphylococcus [4]): 128 µg/mL (≈ 98.8 µM)
- MIC (Streptococcus [1]): > 32 µg/mL

Structure (SMILES): C[C@@H](c1ccccc1)C1NC(=O)CNC(=O)[C@H](CO)NC(=O)[C@@H]([C@@H](O)[C@@H]2CN=C(N)N2[C@H]2O[C@H](CO)[C@@H](O)[C@H](O)[C@@H]2O)NC(=O)[C@H]([C@@H](O)[C@@H]2CN=C(N)N2)NC(=O)[C@@H](Cc2ccc(O[C@H]3O[C@H](CO)[C@@H](O[C@H]4O[C@@H]5COC6(O[C@H]5[C@H](O)[C@@H]4O)C4CCCC6CCC4)[C@H](O)[C@@H]3O)cc2)NC1=O (stereo not given in full)
- MIC (Staphylococcus [17]): 4 µg/mL (≈ 2.83 µM)
- MIC (Streptococcus [1]): ≤ 0.06 µg/mL
- MIC (Enterococcus [18]): 8 µg/mL (≈ 5.65 µM)

Structure (SMILES): NC1=NC[C@@H]([C@H](O)[C@@H]2NC(=O)[C@@H](Cc3ccc(O[C@H]4O[C@H](CO)[C@@H](O[C@H]5O[C@@H]6COC7(O[C@H]6[C@H](O)[C@@H]5O)C5CC6CC(C5)CC7C6)[C@H](O)[C@@H]4O)cc3)NC(=O)C(CC3CCCCC3)NC(=O)CNC(=O)[C@H](CO)NC(=O)[C@@H]([C@@H](O)[C@@H]3CN=C(N)N3[C@H]3O[C@H](CO)[C@@H](O)[C@H](O)[C@@H]3O)NC2=O)N1 (stereo not given in full)
- ED50 (Staphylococcus aureus): 0.08 mg/kg
- MIC (Staphylococcus [19]): ≤ 0.12 µg/mL
- ED50 (Enterococcus faecalis): 0.39 mg/kg
- MIC (Staphylococcus [12]): 1 µg/mL (≈ 0.704 µM)
- MIC (Streptococcus [1]): ≤ 0.06 µg/mL
- MIC (Streptococcus [10]): ≤ 0.12 µg/mL
- MIC (Enterococcus [5]): 2 µg/mL (≈ 1.41 µM)
- MIC (Enterococcus [20]): 0.25 µg/mL (≈ 0.176 µM)

Structure (SMILES): C[C@@H](c1ccccc1)C1NC(=O)CNC(=O)[C@H](CO)NC(=O)[C@@H]([C@@H](O)[C@@H]2CN=C(N)N2[C@H]2O[C@H](CO)[C@@H](O)[C@H](O)[C@@H]2O)NC(=O)[C@H]([C@@H](O)[C@@H]2CN=C(N)N2)NC(=O)[C@@H](Cc2ccc(O[C@H]3O[C@H](CO)[C@@H](O[C@H]4O[C@@H]5COC6(CCCCC6)O[C@H]5[C@H](O)[C@@H]4O)[C@H](O)[C@@H]3O)cc2)NC1=O (stereo not given in full)
- MIC (Staphylococcus [17]): 4 µg/mL (≈ 2.91 µM)
- MIC (Streptococcus [21]): 1 µg/mL (≈ 0.727 µM)
- MIC (Enterococcus [18]): 8 µg/mL (≈ 5.82 µM)

Structure (SMILES): CN[C@H](CC(C)C)C(=O)N[C@H]1C(=O)N[C@@H](CC(N)=O)C(=O)N[C@H]2C(=O)N[C@H]3C(=O)N[C@H](C(=O)N[C@H](C(=O)O)c4cc(O)cc(O)c4-c4cc3ccc4O)[C@H](O)c3ccc(c(Cl)c3)Oc3cc2cc(c3O[C@@H]2O[C@H](CO)[C@@H](O)[C@H](O)[C@H]2O[C@H]2C[C@](C)(N)[C@H](O)[C@H](C)O2)Oc2ccc(cc2Cl)[C@H]1O [VANCOMYCIN]
- MIC (Streptococcus [22]): ≤ 0.5 µg/mL
- ED50 (Staphylococcus aureus): 1 mg/kg
- MIC (Enterococcus [23]): 128 µg/mL (≈ 88.3 µM)
- ED50 (Enterococcus faecalis): > 32 mg/kg
- MIC (Staphylococcus [2]): < 2 µg/mL
